Compound activity deposited in PubChem by several laboratories.
Shown are actives, neighbours in structure and some others; about 9.6% of the full set was active somewhere.
HCT116 PTEN-null – PTEN-deleted cell growth suppression; HCT116 PTEN-null viability, CellTiter-Glo, 60 h; hits give low values; viability, % at 10 µM; 140,000 compounds, 1.2% hits; AID 827;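 active = viability at or below a set limit, 4 SD under the median of all tested compounds, cut at about 3.7% in these data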;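 also: PTEN knockout HCT116 line with beta catenin targeted HCT116 as companion control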
TNAP inh hi DEA – blocks human TNAP under high phosphate acceptor concentration. inhibition, % at 20 µM. purified TNAP, CDP-star luminescence, 1 M DEA. 200,000 compounds, 0.03% hits. AID 1135. P05186;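 active = over 50% inhibition of tissue-nonspecific alkaline phosphatase at 20 µM in the single-dose screen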
Target sequence (P05186 whole entry, looked up): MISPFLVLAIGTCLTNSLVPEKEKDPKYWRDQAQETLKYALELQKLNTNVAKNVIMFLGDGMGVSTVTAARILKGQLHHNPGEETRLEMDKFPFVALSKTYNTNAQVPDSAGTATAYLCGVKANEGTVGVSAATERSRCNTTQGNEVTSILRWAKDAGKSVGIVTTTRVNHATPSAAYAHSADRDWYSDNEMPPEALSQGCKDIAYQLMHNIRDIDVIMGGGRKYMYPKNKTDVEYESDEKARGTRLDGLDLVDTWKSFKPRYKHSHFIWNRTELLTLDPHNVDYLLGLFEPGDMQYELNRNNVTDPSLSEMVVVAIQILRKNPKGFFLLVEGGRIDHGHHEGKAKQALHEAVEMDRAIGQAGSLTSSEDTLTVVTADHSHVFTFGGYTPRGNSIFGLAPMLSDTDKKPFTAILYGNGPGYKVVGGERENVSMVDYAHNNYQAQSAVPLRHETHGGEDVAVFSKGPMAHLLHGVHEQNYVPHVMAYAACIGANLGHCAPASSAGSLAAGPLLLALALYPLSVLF
bCat KO growth – beta-catenin-lacking colon tumor cell growth suppression; HCT116 beta-catenin knockout viability, CellTiter-Glo, 60 h; hits give low values; viability, % at 10 µM; 140,000 compounds, 1.5% hits;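 active = viability at or under a set limit, the compound median less 4 SD, cut at about 6% in these data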
TNAP act hi DEA – activators of human TNAP at high phosphate acceptor concentration. 200,000 tested, under 10 active. activation factor at 20 µM. purified TNAP, CDP-star luminescence, 1 M DEA, 30 min; hits give high values; 0 = EDTA background, 1 = DMSO-only activity. P05186;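 active = activation factor at least 2 at 20 µM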
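Control set: EDTA negative control, DMSO positive control / Assay system: human TNAP / Quantity: TNAP 1/800 final / Evaluation: TNAP activation factor scaled between EDTA and DMSO control wells / Measured by: luminescent substrate turnover signal / Compound dosing: one dose, 20 µM / Times: 30 min enzyme reaction at room temperature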
Lmaj promast – inhibitors of Leishmania major promastigote growth | AID 1063 | inhibition, % at 10 µM | 200,000 compounds, 9% hits | Leishmania major promastigotes, resazurin fluorescence viability; in the data active = inhibition above about 50%;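 also: promastigotes grown with compound for 44 hours at 28 °C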
TNAP inh no acc – blocks human TNAP activity with no phosphate acceptor present; P05186; purified TNAP, CDP-star luminescence, 30 min; inhibition, % at 20 µM; 200,000 compounds, 0.26% hits;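 active = tissue-nonspecific alkaline phosphatase inhibition above about 50% at 20 µM in the single-dose screen, limit read from the data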
A number is an active result; - = inactive; . = not tested or not shown.

SMILES	HCT116 PTEN-null	TNAP inh hi DEA	bCat KO growth	TNAP act hi DEA	Lmaj promast	TNAP inh no acc
Cc1ccccc1NC(=S)NCCc1c[nH]c2ccccc12	-	-	-	-	81	-
CCSC1=NCCN1S(=O)(=O)c1ccc(NC(C)=O)cc1	.	-	.	-	-	-
COc1ccc(S(=O)(=O)N(C(C)=O)c2ccc(OC(C)=O)c3ccccc23)cc1[N+](=O)[O-]	2.8	-	2.0	-	100	-
O=S(=O)(c1ccc(-c2nnc(SCc3ccccc3)o2)cc1)N1CCCC1	-	-	-	-	84.7	-
COC(=O)c1c(N2C(=O)[C@H]3[C@@H](C2=O)[C@]2(C(=O)Nc4c(C)cccc42)N2CCC[C@@H]32)sc(C)c1C	-	-	-	-	-	-
COC(=O)c1sccc1NC(=O)CNC(=O)c1ccccc1	.	-	.	-	-	-
